The source made the active and inactive calls. No cut-off for these calls is given here.

Assay [1] deals with Pseudomonas aeruginosa. Put plainly: Inhibition of biofilm formation in Pseudomonas aeruginosa PAO1 incubated for 24 hrs crystal violet staining based SEM assay. The class given is functional, organism-based.
Assay [2] relates to Pseudomonas aeruginosa. Put plainly: Inhibition of pyocyanin production in Pseudomonas aeruginosa PAO1 at 1/2 time MIC incubated for 18 hrs. The class given is functional. In outline:
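Overnight PAO1 in LB diluted to OD600 = 0.05, subcultured 5–7 h to mid-log, rediluted to OD600 = 0.05. 5 mL with compound grown 18 h at 37 °C, 200 rpm. Supernatant extracted with 3 mL chloroform, back-extracted into 0.2 M HCl, absorbance at 520 nm.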

The nature of assay [3]: Inhibition of quorum sensing system in Pseudomonas aeruginosa PAO1. In outline: (§1)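 Plate screen. CV026 grown overnight in LB with 50 μg ml−1 kanamycin; 15 μl seeded into 15 ml LB agar (1.0% agarose) containing 20 μM C4-HSL. PAO1 plates run in parallel. Test colonies inoculated by toothpick, incubated overnight at 37 °C. Ring of colourless viable cells around the colony scored as inhibition.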

Assay [4] in a line: Inhibition of quorum sensing system in Chromobacterium violaceum CV026. In outline:
as §1

Assay [5] deals with Pseudomonas aeruginosa. Put plainly: Inhibition of biofilm formation in Pseudomonas aeruginosa PAO1 at 1/2 times MIC incubated for 24 hrs crystal violet staining based SEM assay. The class given is functional.

Take `Cn1cc(Cc2ccccc2C#N)c2ccccc21`: the inhibition result in the assay on Pseudomonas aeruginosa [1] is “Dose-dependent-effect”. For the same compound, the inhibition entry in the assay with Pseudomonas aeruginosa [2] is “Active”.
`N#Cc1ccc(Br)cc1Cc1c[nH]c2ccccc12`: the inhibition result (in assay [3]; in assay [4]; with Pseudomonas aeruginosa [2]) was “Active” in each case. For the same compound, in the assay with Pseudomonas aeruginosa [1], the inhibition entry was “Dose-dependent-effect”. Further, the “inhibition (INH)” value with Pseudomonas aeruginosa [5] came to 21%.
On to `N#Cc1ccccc1Cc1ccccc1`, for which, in the assay with Pseudomonas aeruginosa [1], the inhibition entry is “Dose-dependent-effect”. Also, the inhibition entry with Pseudomonas aeruginosa [2] was “Active”.
As to `Nc1ccccc1Cc1c[nH]c2ccccc12`, the inhibition result is “Active; Showed Higher Activity” in assay [4], “Dose-dependent-effect” in the assay with Pseudomonas aeruginosa [1] and “Active; Showed Higher Activity Than Positive Control Rsv” in the assay on Pseudomonas aeruginosa [2].
As for `N#Cc1ccccc1Cc1c[nH]c2cc(Br)ccc12`, the inhibition result in the assay on Pseudomonas aeruginosa [1] was “Dose-dependent-effect”. Besides, the “inhibition (INH)” value in the assay on Pseudomonas aeruginosa [5] is reported as 21%. Further, the inhibition result in the assay on Pseudomonas aeruginosa [2] is “Active”.
On to `Cc1c(Cc2ccccc2C#N)c2ccccc2n1C(=O)OC(C)(C)C`, for which the inhibition result in the assay with Pseudomonas aeruginosa [1] was “Dose-dependent-effect”. In addition, in the assay with Pseudomonas aeruginosa [2], the inhibition entry is “Active”.
For `Cc1ccc(C#N)c(Cc2c[nH]c3ccccc23)c1`, the inhibition entry was “Active; Strong Inhibition Observed” in assay [3] and “Dose-dependent-effect” with Pseudomonas aeruginosa [1]. Also, the “inhibition (INH)” value with Pseudomonas aeruginosa [5] came to 24%. Moreover, the inhibition entry in the assay on Pseudomonas aeruginosa [2] is “Active”.
For the compound `N#Cc1ccccc1Cc1c[nH]c2cccc(F)c12`, in the assay on Pseudomonas aeruginosa [1], the inhibition entry was “Dose-dependent-effect”. In addition, the “inhibition (INH)” value in the assay on Pseudomonas aeruginosa [5] was 35%. In addition, the inhibition result with Pseudomonas aeruginosa [2] was “Active”.
Consider `CCOC(=O)C(C#N)Cc1c[nH]c2ccccc12` (centres undefined), for which the inhibition entry in assay [3] was “Active; Strong Inhibition Observed”; in the assay on Pseudomonas aeruginosa [1], “Dose-dependent-effect”. Also, the inhibition result in the assay with Pseudomonas aeruginosa [2] was “Active”.
With `Cc1[nH]c2ccccc2c1Cc1ccccc1C#N`, the inhibition result (in assay [3]; with Pseudomonas aeruginosa [2]) was “Active” in each case. Besides, the inhibition entry with Pseudomonas aeruginosa [1] is “Dose-dependent-effect”. The “inhibition (INH)” value with Pseudomonas aeruginosa [5] was found to be 13%.
Take `N#Cc1ccc(Cl)cc1Cc1c[nH]c2ccccc12`: the inhibition result (in assay [3]; in the assay on Pseudomonas aeruginosa [2]) was “Active” each time. In addition, the inhibition entry in the assay with Pseudomonas aeruginosa [1] was “Dose-dependent-effect”. Moreover, the “inhibition (INH)” value in the assay on Pseudomonas aeruginosa [5] worked out at 56%.
Consider `CC(C)(C)OC(=O)n1c(-c2ccccc2)c(Cc2ccccc2C#N)c2ccccc21`, for which the inhibition entry is “Dose-dependent-effect” in the assay on Pseudomonas aeruginosa [1] and “Active; Showed Higher Activity Than Positive Control Rsv” in the assay with Pseudomonas aeruginosa [2].
Consider `N#Cc1ccccc1Cc1c[nH]c2cc(Cl)ccc12`, for which the inhibition entry (in assay [3]; with Pseudomonas aeruginosa [2]) was “Active” in each case. In addition, the inhibition result in the assay on Pseudomonas aeruginosa [1] was “Dose-dependent-effect”. Further, the “inhibition (INH)” value in the assay with Pseudomonas aeruginosa [5] is given as 26%.
In the case of `CCOC(=O)C(C#N)c1c[nH]c2ccccc12` (centres undefined), the inhibition result (in assay [4]; in the assay with Pseudomonas aeruginosa [2]) was “Active” throughout. The inhibition result in the assay with Pseudomonas aeruginosa [1] is “Dose-dependent-effect”.
With `Cc1[nH]c2ccccc2c1CCc1ccccc1C#N`, the results for the inhibition result (in assay [3]; in the assay on Pseudomonas aeruginosa [1]) were “Active; Strong Inhibition Observed” and “Dose-dependent-effect”, respectively. Besides, the inhibition entry (in assay [4]; in the assay with Pseudomonas aeruginosa [2]) was “Active” each time.
On to `CC(c1ccccc1C#N)c1c[nH]c2ccccc12` (centres undefined), for which the inhibition entry was “Active; Strong Inhibition Observed” in assay [3] and “Dose-dependent-effect” with Pseudomonas aeruginosa [1]. For the same compound, in the assay on Pseudomonas aeruginosa [2], the inhibition entry is “Active”.
With `Cc1ccc(Cc2c[nH]c3ccccc23)c(C#N)c1`, the inhibition result in assay [3] was “Active; Strong Inhibition Observed”; in the assay with Pseudomonas aeruginosa [1] it was “Dose-dependent-effect”. For the same compound, the “inhibition (INH)” value worked out at 1% with Pseudomonas aeruginosa [5] and 60% in the assay with Pseudomonas aeruginosa [2].
Turning to `COc1cccc2[nH]cc(Cc3ccccc3C#N)c12`, the inhibition result is “Active; Strong Inhibition Observed” in assay [3] and “Dose-dependent-effect” with Pseudomonas aeruginosa [1]. For the same compound, in the assay on Pseudomonas aeruginosa [5], the “inhibition (INH)” value was determined as 21%. Further, the inhibition result with Pseudomonas aeruginosa [2] was “Active”.

(Values after ChEMBL document CHEMBL6083194, “Discovery and evaluation of 3-(2-isocyanobenzyl)-1H-indole derivatives as potential quorum sensing inhibitors for the control of Pseudomonas aeruginosa infections in vitro” (RSC Med Chem, 2024).)
